Test results: ChEMBL document CHEMBL1134563, “Synthesis, mechanism of action, and antiviral activity of a new series of covalent mechanism-based inhibitors of S-adenosyl-L-homocysteine hydrolase” (J Med Chem, 2001)
pEC50, pKi: −log10 of the molar value. Values after ≈ are worked out from the molar mass of the structure shown.

Key:
Vero [1] = test: Effective concentration required to inhibit parainfluenza-3 virus-induced cytopathicity by 50% in Vero cell lines; assay type: functional, cell-based; conditions: Chlorocebus sabaeus
Vero [2] = test: Effective concentration required to inhibit Junin virus-induced cytopathicity by 50% in Vero cell lines; assay type: functional, cell-based; conditions: Chlorocebus sabaeus
HEL [3] = test: Minimum inhibitory concentration required to elicit microscopically visible cell morphology in HEL cell lines; assay type: functional; conditions: Homo sapiens
E6SM [4] = test: Minimum inhibitory concentration required to elicit microscopically visible cell morphology in E6SM cell lines; assay type: functional; conditions: Homo sapiens
HeLa [5] = test: Minimum inhibitory concentration required to elicit microscopically visible cell morphology in HeLa cell lines; assay type: functional; conditions: Homo sapiens
E6SM [6] = test: Effective concentration required to inhibit Herpes simplex virus-1(HSV-1) / […] kinase deficient (TK-)B2006 / VMW1837 induced cytopathicity by 50% in E6SM cell lines; assay type: functional, cell-based; conditions: Homo sapiens
Vero [7] = test: Effective concentration required to inhibit reovirus-induced cytopathicity by 50% in Vero cell lines; assay type: functional, cell-based; conditions: Chlorocebus sabaeus
HEL [8] = test: Effective concentration required to inhibit thymidine kinase (TK+) Varicella-Zoster virus-induced cytopathicity by 50% in YS strain HEL cell lines; assay type: functional, cell-based; conditions: Homo sapiens
HEL [9] = test: Effective concentration required to inhibit Thymidine kinase deficient (TK-) Varicella-Zoster virus-induced cytopathicity by 50% in 07/01 strain HEL cell lines; assay type: functional, cell-based; conditions: Homo sapiens
HEL [10] = test: Effective concentration required to inhibit cytomegalo virus-induced cytopathicity by 50% in AD-169 strain HEL cell lines; assay type: functional, cell-based; conditions: Homo sapiens
Adenosylhomocysteinase [11] = target: T1, Adenosylhomocysteinase (Homo sapiens, UniProt P23526); test: Inhibition of purified recombinant human placental S-adenosyl-homocysteine hydrolase
How it was run: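 Enzyme preincubated at 37 °C in assay buffer with inactivator (5-40 µM). Residual activity was read over time in the synthetic direction from the formation of [8-14C]-AdoHcy, using 10 µM [8-14C]-Ado, 5 mM D,L-Hcy, 20 mM potassium phosphate pH 7.5, 1 mg/mL BSA and 1 mM EDTA, 10 min at 37 °C. Reaction stopped with HCl; Ado/AdoHcy separated on Cellex P.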
Target sequence in this assay (P23526 whole entry): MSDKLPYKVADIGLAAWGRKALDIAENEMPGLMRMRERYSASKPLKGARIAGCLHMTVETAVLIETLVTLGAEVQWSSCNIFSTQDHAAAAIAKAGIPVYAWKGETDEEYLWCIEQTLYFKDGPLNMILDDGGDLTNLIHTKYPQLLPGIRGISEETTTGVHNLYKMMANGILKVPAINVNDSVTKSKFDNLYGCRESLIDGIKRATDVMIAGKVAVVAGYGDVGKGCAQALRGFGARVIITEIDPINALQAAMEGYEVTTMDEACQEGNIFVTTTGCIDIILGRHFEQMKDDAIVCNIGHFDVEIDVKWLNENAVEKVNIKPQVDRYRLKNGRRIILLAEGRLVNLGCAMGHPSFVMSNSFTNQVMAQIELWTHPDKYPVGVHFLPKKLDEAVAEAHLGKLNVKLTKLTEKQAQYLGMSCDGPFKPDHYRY

Adenosylhomocysteinase [12] = target: T1, Adenosylhomocysteinase
Target sequence in this assay (P23526 2-432 limits assumed): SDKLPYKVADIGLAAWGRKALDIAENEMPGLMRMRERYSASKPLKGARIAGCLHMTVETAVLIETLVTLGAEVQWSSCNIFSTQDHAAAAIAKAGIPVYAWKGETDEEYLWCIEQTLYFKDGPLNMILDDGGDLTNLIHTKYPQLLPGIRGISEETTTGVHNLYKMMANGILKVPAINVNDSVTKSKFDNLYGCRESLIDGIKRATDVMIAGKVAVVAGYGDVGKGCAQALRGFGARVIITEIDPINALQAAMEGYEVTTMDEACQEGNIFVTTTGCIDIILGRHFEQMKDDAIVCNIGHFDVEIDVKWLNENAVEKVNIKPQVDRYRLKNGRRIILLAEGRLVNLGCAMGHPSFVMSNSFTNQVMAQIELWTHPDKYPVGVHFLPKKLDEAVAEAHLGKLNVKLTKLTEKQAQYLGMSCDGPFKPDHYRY

[13] = half life of enzyme inactivation at 15 uM; assay type: functional
How it was run: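 Recombinant human placental AdoHcy hydrolase was preincubated with inhibitor (5-40 µM range) in assay buffer at 37 °C. Residual activity was read at set times in the synthetic direction: [8-14C]-AdoHcy formation from 10 µM [8-14C]-Ado plus 5 mM D,L-Hcy, in 20 mM K phosphate pH 7.5, 1 mg/mL BSA, 1 mM EDTA, for 10 min at 37 °C. HCl stopped the reaction, and products were separated on Cellex P.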

E6SM [14] = test: Effective concentration required to inhibit Herpes simplex virus-1 (HSV-1) induced cytopathicity by 50% in E6SM cell lines; assay type: functional, cell-based; conditions: Homo sapiens
Vero [15] = test: Effective concentration required to inhibit Sindbis virus-induced cytopathicity by 50% in Vero cell lines; assay type: functional, cell-based; conditions: Chlorocebus sabaeus
HeLa [16] = test: Effective concentration required to inhibit Coxsackie virus B4-induced cytopathicity by 50% in HeLa cell lines; assay type: functional, cell-based; conditions: Homo sapiens
Vero [17] = test: Effective concentration required to inhibit Tacaribe virus-induced cytopathicity by 50% Vero cell lines; assay type: functional, cell-based; conditions: Chlorocebus sabaeus
HEL [18] = test: Effective concentration required to inhibit thymidine kinase (TK+) Varicella-Zoster virus-induced cytopathicity by 50% in OKA strain HEL cell lines; assay type: functional, cell-based; conditions: Homo sapiens
E6SM [19] = test: Effective concentration required to inhibit Herpes simplex virus-2 (HSV-2) induced cytopathicity by 50% in E6SM cell lines; assay type: functional, cell-based; conditions: Homo sapiens
E6SM [20] = test: Effective concentration required to inhibit Vaccinia virus-induced cytopathicity by 50% in E6SM cell lines; assay type: functional, cell-based; conditions: Homo sapiens
Adenosylhomocysteinase [21] = target: T1, Adenosylhomocysteinase; remark: listed apart in the source
Target sequence in this assay (P23526 2-432 limits assumed): as above

Adenosylhomocysteinase [22] = target: T1, Adenosylhomocysteinase; remark: listed apart in the source
Target sequence in this assay (P23526 2-432 limits assumed): as above

Vero [23] = test: Effective concentration required to inhibit PuntaToro virus-induced cytopathicity by 50% in Vero cell lines; assay type: functional, cell-based; conditions: Chlorocebus sabaeus
Vero [24] = test: Effective concentration required to inhibit respiratory synaptial (RSV) virus-induced cytopathicity by 50% in Vero cell lines; assay type: functional, cell-based; conditions: Chlorocebus sabaeus
HEL [25] = test: Effective concentration required to inhibit Thymidine kinase deficient (TK-) Varicella-Zoster virus-induced cytopathicity by 50% in YS/R strain HEL cell lines; assay type: functional, cell-based; conditions: Homo sapiens
HeLa [26] = test: Effective concentration required to inhibit vesicular stomatitis virus (VSV)-induced cytopathicity by 50% in HeLa cell lines; assay type: functional, cell-based; conditions: Homo sapiens
HeLa [27] = test: Effective concentration required to inhibit respiratory synaptial(RSV) virus-induced cytopathicity by 50% in HeLa cell lines; assay type: functional, cell-based; conditions: Homo sapiens
E6SM [28] = test: Effective concentration required to inhibit vesicular stomatitis virus(VSV) -induced cytopathicity by 50% in E6SM cell lines; assay type: functional, cell-based; conditions: Homo sapiens
HEL [29] = test: Effective concentration required to inhibit cytomegalo virus-induced cytopathicity by 50% in Davis-169 strain HEL cell lines; assay type: functional, cell-based; conditions: Homo sapiens
HeLa [30] = test: Effective concentration required to inhibit respiratory synaptial (RSV) virus-induced cytopathicity by 50% in HeLa cell lines; assay type: functional, cell-based; conditions: Homo sapiens
Vero [31] = test: Effective concentration required to inhibit Punta Toro virus-induced cytopathicity by 50% in Vero cell lines; assay type: functional, cell-based; conditions: Chlorocebus sabaeus
Vero [32] = test: Minimum inhibitory concentration required to elicit microscopically visible cell morphology in Vero cell lines; assay type: functional; conditions: Chlorocebus sabaeus
HEL [33] = test: Effective concentration required to inhibit cytomegalo virus(CMV) -induced cytopathicity by 50% in AD-169 strain HEL cell lines; assay type: functional, cell-based; conditions: Homo sapiens

SMILES | pEC50 (Vero [1]) | MIC (HEL [3]) | MIC (E6SM [4]) | MIC (HeLa [5]) | pEC50 (E6SM [6]) | pEC50 (Vero [7]) | pEC50 (HEL [8]) | pEC50 (HEL [9]) | pEC50 (E6SM [14]) | pEC50 (HeLa [16]) | pEC50 (HEL [18]) | pEC50 (E6SM [19]) | pEC50 (E6SM [20]) | pEC50 (Vero [23]) | pEC50 (Vero [24]) | pEC50 (HEL [25]) | pEC50 (HeLa [26]) | pEC50 (HeLa [27]) | pEC50 (E6SM [28]) | pEC50 (HEL [29]) | also measured
CC#CSC[C@H]1OC(n2cnc3c(N)ncnc32)[C@H](O)[C@@H]1O (stereo partly drawn) | < 3.92 | > 200 µM | 1240 µM (≈ 398 µg/mL) | > 1240 µM | < 3.60 | < 3.92 | < 3.70 | 3.70 | 3.60 | < 3.92 | < 3.70 | 3.21 | 4.31 | < 3.92 | < 2.91 | 3.70 | < 2.91 | < 3.60 | < 3.60 | < 3.70 | pEC50 (Vero [2]): < 3.70; pEC50 (HEL [10]): < 3.70; pKi (Adenosylhomocysteinase [11]): 4.80; NAD+ content (Adenosylhomocysteinase [12]): 0.68; T1/2 [13]: 7 min; pEC50 (Vero [15]): < 4.40; pEC50 (Vero [17]): < 3.70; K inact (Adenosylhomocysteinase [21]): 0.062 min⁻¹; NADH content (Adenosylhomocysteinase [22]): 0.32
Nc1ncnc2c1ncn2C[C@H](O)CO [(S)-DHPA] | 3.64 |  |  | > 2000 µM |  | 4.35 |  |  |  | 3.64 |  |  |  |  | < 2.70 |  | 3.64 |  |  |  | pEC50 (HeLa [30]): 2.70; pEC50 (Vero [31]): < 2.70; MIC (Vero [32]): > 2000 µM
NC(=O)c1ncn([C@@H]2O[C@H](CO)[C@@H](O)[C@H]2O)n1 [RIBAVIRIN] | 3.71 |  | > 1600 µM | > 1600 µM | 8.30 | 4.40 |  |  | 3.49 | < 3.49 |  | 3.49 | 4.19 | 4.40 | < 2.80 |  | 3.00 | 5.82 | 4.40 |  | 
Nc1nc2c(ncn2COC(CO)CO)c(=O)[nH]1 [GANCICLOVIR] |  | > 150 µM | > 1600 µM |  |  |  |  |  | 8.92 |  |  | 8.92 | < 4.00 |  |  |  | < 4.00 |  |  | 4.93 | pEC50 (HEL [10]): 5.11
C#CCSC[C@H]1OC(n2cnc3c(N)ncnc32)[C@H](O)[C@@H]1O (stereo partly drawn) | < 3.92 | > 200 µM | 1240 µM (≈ 398 µg/mL) | 1240 µM (≈ 398 µg/mL) | < 3.60 | < 3.92 | < 3.70 | 3.81 | < 3.60 | < 3.92 | < 3.70 | < 3.60 | < 3.60 | < 3.92 | < 3.60 | 3.90 | < 3.60 | < 3.60 | < 3.60 | < 3.70 | pEC50 (Vero [2]): < 3.70; pKi (Adenosylhomocysteinase [11]): 4.35; NAD+ content (Adenosylhomocysteinase [12]): 0; pEC50 (HEL [33]): < 3.70; T1/2 [13]: 19 min; pEC50 (Vero [15]): < 4.40; pEC50 (Vero [17]): < 3.70; K inact (Adenosylhomocysteinase [21]): 0.0074 min⁻¹; NADH content (Adenosylhomocysteinase [22]): 1
Nc1nc2c(ncn2COCCO)c(=O)[nH]1 [ACYCLOVIR] |  | > 150 µM |  |  |  |  | 5.39 | 4.39 |  |  | 5.34 |  |  |  |  | 4.20 |  |  |  |  | 
C=C=CSC[C@H]1OC(n2cnc3c(N)ncnc32)[C@H](O)[C@@H]1O (stereo partly drawn) | < 3.21 | > 200 µM | 1240 µM (≈ 398 µg/mL) | 1240 µM (≈ 398 µg/mL) | 3.82 | < 3.42 | < 3.70 | 4.06 | 3.60 | < 3.22 | < 3.70 | < 3.60 | 5.72 | < 3.21 | < 3.60 | < 3.70 | < 3.60 | < 3.60 | < 3.60 | < 3.70 | pEC50 (Vero [2]): < 3.70; pEC50 (HEL [10]): < 3.70; pKi (Adenosylhomocysteinase [11]): 4.80; NAD+ content (Adenosylhomocysteinase [12]): 0.7; T1/2 [13]: 7 min; pEC50 (Vero [15]): < 3.70; pEC50 (Vero [17]): < 3.70; K inact (Adenosylhomocysteinase [21]): 0.12 min⁻¹; NADH content (Adenosylhomocysteinase [22]): 0.3
